“And” between values parts separate entries of the source, which are not always exact repeats. Equal entries are not always repeated. Each block holds one molecule with its values, some of them ahead of it.
What was measured:
Rattus norvegicus [1] = species: Rattus norvegicus; test: Concentration required to elicit 50% of the maximal contraction of rat stomach strip; type: functional
Outline: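 Rat stomach strip contraction was measured as the concentration giving 50% of the maximal contraction produced by 3×10^-7 M serotonin.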

[2] = system: thromboxane-A synthase (Homo sapiens); test: Percent inhibition on the synthesis of thromboxane B2 at a dose of 1000 uM
[3] = system: thromboxane-A synthase (Homo sapiens); test: Percent inhibition on the synthesis of thromboxane B2 at a dose of 10 uM
Homo sapiens [4] = species: Homo sapiens; test: Percentage stimulation on the synthesis of PGE-2 was at a dose of 100 uM; type: functional
Outline: (§1)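 Arachidonic acid metabolism was measured in a lysed platelet preparation. Thromboxane synthesis (as TxB2) and PGE2 production were determined at each listed test concentration.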

Homo sapiens [5] = species: Homo sapiens; test: Percentage stimulation on the synthesis of PGE-2 at a dose of 10 uM; type: functional; outline: as §1
Homo sapiens [6] = species: Homo sapiens; test: Percentage stimulation on the synthesis of PGE-2 was at a dose of 1000 uM; type: functional; outline: as §1
[7] = system: thromboxane-A synthase (Homo sapiens); test: Percent inhibition on the synthesis of thromboxane B2 at a dose of 100 uM
Cavia porcellus [8] = species: Cavia porcellus; test: Duration of action of compound for inhibition of arachidonic acid-induced response in guinea pigs; type: functional
Cavia porcellus [9] = test: Change in mean arterial blood pressure(MABP) in guinea pigs by 1 mg/kg of intravenously administered compound; type: functional, Artery; conditions: route intravenous, 1 mg/kg
Outline: (§2)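 Anesthetized guinea pigs were challenged with arachidonic acid, and lung mechanics (lung resistance, dynamic compliance) and mean arterial blood pressure were recorded. Compounds were given as a 1.0 mg/kg rapid iv infusion, with n = 5 versus vehicle. Inhibition above 100% denotes reversal of the blood-pressure response.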

Cavia porcellus [10] = test: Inhibition of arachidonic acid-induced response in guinea pigs by 1 mg/kg of intravenously administered compound; type: functional; set-up: scale not given: the % may be the effect or the level left; conditions: route intravenous; outline: as §2
Rattus norvegicus [11] = species: Rattus norvegicus; test: maximal contraction of rat stomach strip by 3 x 10e -7M serotonin; type: functional
Cavia porcellus [12] = species: Cavia porcellus; test: In vitro evaluation for antagonist activity against the contraction-induced by histamine (1 ug/mL); type: functional; conditions: read-out: I50
Outline: (§3)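 Guinea pig trachea spirals were contracted by either 9,11-azo-PGH2 (a stable PGH2/TxA2 mimetic) or histamine, and compounds were tested for blockade of these contractions.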

Cavia porcellus [13] = species: Cavia porcellus; test: In vitro evaluation for antagonist activity against the contraction-induced by 9,11-azo-PGH2 (0.1 ug/mL); type: functional; conditions: read-out: I50; outline: as §3

Structure (SMILES): O=C(O)CCC/C=C\CC1C2CCC(O2)C1CSc1ccccc1 (configuration not stated)
A50 (Rattus norvegicus [1]): 0.8 µM

Structure (SMILES): CC/C=C/CCSCC1C2CCC(O2)C1CC=CCCCC(=O)O (configuration not stated)
A50 (Rattus norvegicus [1]): 0.04 µM

inhibition [2]: 75% | inhibition [3]: 33% | inhibition [7]: 45%
Structure (SMILES): CCCCCCSC[C@H]1C2CC[C@@H](O2)[C@H]1C/C=C\CCCC(=O)O (single isomer, unassigned; (+))
Stimulation (Homo sapiens [4]): 44% | Stimulation (Homo sapiens [5]): 27% | Stimulation (Homo sapiens [6]): -51%

Structure (SMILES): CCCCSCC1C2CCC(O2)C1C/C=C\CCCC(=O)O (configuration not stated)
Duration (Cavia porcellus [8]): <60 min | Agonist activity (Cavia porcellus [9]): 58% and 98% | Activity (Cavia porcellus [10]): 136% and 180%

Structure (SMILES): CSCC1C2CCC(O2)C1C/C=C\CCCC(=O)O (configuration not stated)
Contraction (Rattus norvegicus [11]): 30%

Structure (SMILES): CCCCCCS(=O)(=O)CC1C2CCC(O2)C1C/C=C\CCCC(=O)O (configuration not stated)
A50 (Rattus norvegicus [1]): 8 µM

Structure (SMILES): O=C(O)CCC/C=C\CC1C2CCC(O2)C1CSCCOc1ccccc1 (configuration not stated)
A50 (Rattus norvegicus [1]): 0.1 µM

Structure (SMILES): CCCCCC[S+]([O-])CC1C2CCC(O2)C1C/C=C\CCCC(=O)O (configuration not stated)
Contraction (Rattus norvegicus [11]): 9% | A50 (Rattus norvegicus [1]): 21 µM

Structure (SMILES): CSCSCC1C2CCC(O2)C1C/C=C\CCCC(=O)O (configuration not stated)
Contraction (Rattus norvegicus [11]): 28%

Structure (SMILES): CCCCCC(C)SCC1C2CCC(O2)C1C/C=C\CCCC(=O)O (configuration not stated)
Duration (Cavia porcellus [8]): 0 min

IC50 (Cavia porcellus [12]): > 100000 nM | IC50 (Cavia porcellus [13]): 1600 nM
Structure (SMILES): CCC/C=C(\C)CSCC1C2CCC(O2)C1CC=CCCCC(=O)O (configuration not stated)
A50 (Rattus norvegicus [1]): 46 µM

Structure (SMILES): O=C(O)CCC/C=C\CC1C2CCC(O2)C1CSCCCc1ccccc1 (configuration not stated)
A50 (Rattus norvegicus [1]): 0.2 µM

Source: ChEMBL document CHEMBL1124688, “9,11-Epoxy-9-homo-14-thiaprost-5-enoic acid derivatives: potent thromboxane A2 antagonists” (J Med Chem, 1989)
